Active and inactive are the calls of the source. The calls are words filed in the database; no cut-off is given here.
Experiments:
[1] = biological target: Tyrosine-protein kinase receptor UFO (Homo sapiens) (UniProt P30530); details: 1000 nM
[2] = Selectivity ratio of IC50 for human Calu3 cells to IC50 for human EBC1 cells; assay type: ADME, cell-based; details: calu-3
Summary of the method: (§1)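 Both IC50s in each ratio come from one proliferation assay. Cells were seeded and exposed the next day to a range of concentrations for 72 h, then read by SRB or MTT. IC50s were fitted by four-parameter concentration–response, with each concentration at least in triplicate and at least 2 experiments. BaF3/TPR-Met is murine pre-B BaF3 transfected with TPR-MET and puromycin-selected.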

[3] = biological target: Hepatocyte growth factor receptor (Canis lupus familiaris) (UniProt Q75ZY9); experiment: Inhibition of c-Met in MDCK cells assessed as inhibition of HGF-induced cell scattering after 24 hrs by crystal violet staining based microscopic analysis
Hepatocyte growth factor receptor (Canis lupus familiaris), sequence (Q75ZY9 whole entry): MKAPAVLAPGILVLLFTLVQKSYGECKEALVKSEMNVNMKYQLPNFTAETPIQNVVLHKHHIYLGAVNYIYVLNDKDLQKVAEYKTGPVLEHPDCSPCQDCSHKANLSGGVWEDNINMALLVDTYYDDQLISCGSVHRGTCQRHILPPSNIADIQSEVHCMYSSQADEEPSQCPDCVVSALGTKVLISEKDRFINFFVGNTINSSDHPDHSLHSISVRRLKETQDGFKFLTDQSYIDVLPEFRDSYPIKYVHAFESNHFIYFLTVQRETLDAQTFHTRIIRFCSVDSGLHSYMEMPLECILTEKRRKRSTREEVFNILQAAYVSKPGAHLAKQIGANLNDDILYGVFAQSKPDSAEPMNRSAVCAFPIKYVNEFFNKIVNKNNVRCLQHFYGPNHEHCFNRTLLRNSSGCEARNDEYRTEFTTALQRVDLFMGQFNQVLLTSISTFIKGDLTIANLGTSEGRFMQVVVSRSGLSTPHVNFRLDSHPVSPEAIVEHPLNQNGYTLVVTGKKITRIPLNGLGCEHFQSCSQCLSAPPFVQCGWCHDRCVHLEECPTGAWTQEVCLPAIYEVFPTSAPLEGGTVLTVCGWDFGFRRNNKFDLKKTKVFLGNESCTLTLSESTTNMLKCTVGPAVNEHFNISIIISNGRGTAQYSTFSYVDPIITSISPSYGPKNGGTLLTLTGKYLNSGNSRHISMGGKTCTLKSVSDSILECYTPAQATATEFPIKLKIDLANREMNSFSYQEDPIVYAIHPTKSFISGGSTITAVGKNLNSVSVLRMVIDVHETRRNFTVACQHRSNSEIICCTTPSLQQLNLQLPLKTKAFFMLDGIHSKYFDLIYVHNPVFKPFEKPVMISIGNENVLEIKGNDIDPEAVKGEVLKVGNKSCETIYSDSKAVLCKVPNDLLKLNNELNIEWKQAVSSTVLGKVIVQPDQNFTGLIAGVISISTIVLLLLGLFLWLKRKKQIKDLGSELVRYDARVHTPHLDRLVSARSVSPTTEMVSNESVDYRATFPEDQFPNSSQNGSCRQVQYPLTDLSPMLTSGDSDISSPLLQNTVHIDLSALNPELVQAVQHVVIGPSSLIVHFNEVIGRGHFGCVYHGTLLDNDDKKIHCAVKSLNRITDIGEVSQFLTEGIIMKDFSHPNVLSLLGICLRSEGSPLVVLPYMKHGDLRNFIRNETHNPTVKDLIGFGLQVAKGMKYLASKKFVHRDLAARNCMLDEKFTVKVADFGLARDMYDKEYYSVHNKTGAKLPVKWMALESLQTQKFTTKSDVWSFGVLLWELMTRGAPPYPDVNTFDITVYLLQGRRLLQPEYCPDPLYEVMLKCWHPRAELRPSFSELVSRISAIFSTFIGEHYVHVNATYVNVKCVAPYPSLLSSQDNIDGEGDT
Summary of the method: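 MDCK cells, 1.5×10^3 per well, grown overnight, then given increasing compound concentrations plus HGF (100 ng/mL). Incubated 24 h at 37 °C, 5% CO2. Fixed in 4% paraformaldehyde 15 min, stained with 0.2% crystal violet and imaged by microscopy. Three independent experiments.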

[4] = biological target: T1, Hepatocyte growth factor receptor (Homo sapiens, UniProt P08581); experiment: Inhibition of c-Met in human MKN45 cells assessed as reduction in ERK phosphorylation at Threonine 202 at 10 nM after 1 hr by Western blot analysis; assay type: cell-based; details: MKN-45
T1 sequence (P08581 whole entry): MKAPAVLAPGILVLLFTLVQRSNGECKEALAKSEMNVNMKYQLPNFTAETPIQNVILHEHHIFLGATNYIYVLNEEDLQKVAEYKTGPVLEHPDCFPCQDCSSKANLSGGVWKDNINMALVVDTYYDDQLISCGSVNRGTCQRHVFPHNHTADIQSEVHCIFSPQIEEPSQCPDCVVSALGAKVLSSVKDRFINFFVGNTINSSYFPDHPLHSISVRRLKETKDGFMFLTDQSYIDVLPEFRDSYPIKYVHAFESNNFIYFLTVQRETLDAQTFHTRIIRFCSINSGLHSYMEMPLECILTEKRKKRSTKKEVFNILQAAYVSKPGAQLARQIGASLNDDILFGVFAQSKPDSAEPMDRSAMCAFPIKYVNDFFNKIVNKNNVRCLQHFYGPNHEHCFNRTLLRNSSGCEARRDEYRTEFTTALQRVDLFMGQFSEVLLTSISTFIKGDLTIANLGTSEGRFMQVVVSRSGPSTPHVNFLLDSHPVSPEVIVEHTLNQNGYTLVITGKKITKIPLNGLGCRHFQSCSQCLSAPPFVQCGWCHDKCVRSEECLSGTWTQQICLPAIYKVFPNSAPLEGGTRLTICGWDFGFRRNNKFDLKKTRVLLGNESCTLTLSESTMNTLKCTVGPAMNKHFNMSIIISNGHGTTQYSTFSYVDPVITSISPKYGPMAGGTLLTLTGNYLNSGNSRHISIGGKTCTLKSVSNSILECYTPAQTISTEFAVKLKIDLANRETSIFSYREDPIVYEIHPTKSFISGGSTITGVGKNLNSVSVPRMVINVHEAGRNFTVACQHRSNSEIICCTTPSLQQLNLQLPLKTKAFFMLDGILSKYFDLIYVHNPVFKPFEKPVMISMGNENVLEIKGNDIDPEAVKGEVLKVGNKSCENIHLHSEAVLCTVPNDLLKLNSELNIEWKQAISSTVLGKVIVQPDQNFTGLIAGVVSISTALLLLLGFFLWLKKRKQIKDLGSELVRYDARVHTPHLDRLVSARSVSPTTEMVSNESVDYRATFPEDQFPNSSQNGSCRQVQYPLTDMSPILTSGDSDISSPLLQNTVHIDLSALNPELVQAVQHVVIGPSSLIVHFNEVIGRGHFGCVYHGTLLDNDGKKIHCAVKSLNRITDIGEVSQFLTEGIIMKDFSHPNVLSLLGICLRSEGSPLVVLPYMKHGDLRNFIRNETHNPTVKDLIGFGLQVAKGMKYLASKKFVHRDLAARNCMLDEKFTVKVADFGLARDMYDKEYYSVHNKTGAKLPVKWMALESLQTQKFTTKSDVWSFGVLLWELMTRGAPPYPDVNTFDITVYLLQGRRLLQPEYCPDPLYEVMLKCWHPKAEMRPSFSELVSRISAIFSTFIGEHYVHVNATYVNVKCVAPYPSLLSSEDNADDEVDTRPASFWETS
Summary of the method: (§2)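 EBC-1 or MKN45 cells treated with compound 1 h at 37 °C without HGF, then lysed in 1× SDS sample buffer. Lysates run on 10% SDS-PAGE and transferred to nitrocellulose. Probed with antibodies to c-Met, phospho-c-Met, phospho-ERK1/2, phospho-AKT, AKT and GAPDH, then HRP secondary. ECL detection.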

[5] = Selectivity ratio of IC50 for human NCI-H596 cells to IC50 for human MKN45 cells; assay type: ADME, cell-based; details: mkn-45
Summary of the method: as §1

[6] = Selectivity ratio of IC50 for human AGS cells to IC50 for human MKN45 cells; assay type: ADME, cell-based
Summary of the method: as §1

[7] = Selectivity ratio of IC50 for human HCT116 cells to IC50 for human EBC1 cells; assay type: ADME, cell-based; details: hct-116
Summary of the method: as §1

[8] = biological target: Receptor-type tyrosine-protein kinase FLT3 (Homo sapiens) (UniProt P36888); experiment: Inhibition of recombinant FLT3 (unknown origin) using poly (Glu, Tyr) 4:1 as substrate at 1000 nM incubated for 60 mins by ELISA relative to control
Summary of the method: (§3)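 Recombinant tyrosine kinases assayed on wells precoated with poly(Glu,Tyr)4:1 (20 µg/mL). ATP 10 µmol/L in HEPES pH 7.4 buffer with MgCl2, MnCl2, Na3VO4 and DTT; compound in 1% DMSO, 1% DMSO as control. Reaction 60 min at 37 °C. Phosphotyrosine detected with PY99 and HRP anti-mouse, o-phenylenediamine, A490. Inhibition % relative to control; two experiments.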

[9] = Selectivity ratio of IC50 for human NCI-HCC827 cells to IC50 for mouse BAF3 cells expressing TPR-MET; assay type: ADME, cell-based
Summary of the method: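 Each cell line was seeded in 96-well plates, then exposed the next day to a range of compound concentrations for 72 h. Growth was read by SRB or MTT assay, and IC50 was fitted by a four-parameter concentration-response curve. Each concentration was run at least in triplicate, in at least 2 experiments. BaF3/TPR-Met are murine pre-B BaF3 cells transfected with TPR-MET cDNA and selected in puromycin.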

[10] = Selectivity ratio of IC50 for human SNU16 cells to IC50 for human MKN45 cells; assay type: ADME, cell-based; details: snu-16
[11] = Antiproliferative activity against human SPCA1 cells after 72 hrs by SRB or MTT assay; assay type: functional, cell-based; details: SPCA1, 72 h
Summary of the method: (§4)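 Cells seeded, exposed next day to a range of concentrations for 72 h. Growth read by sulforhodamine B or MTT. IC50 from four-parameter concentration-response fit. Each concentration tested at least in triplicate, with at least 2 experiments.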

[12] = biological target: Proto-oncogene tyrosine-protein kinase ROS (Homo sapiens) (UniProt P08922); experiment: Inhibition of recombinant ROS1 (unknown origin) using poly (Glu, Tyr) 4:1 as substrate at 1000 nM incubated for 60 mins by ELISA relative to control
Proto-oncogene tyrosine-protein kinase ROS (Homo sapiens), sequence (P08922 whole entry): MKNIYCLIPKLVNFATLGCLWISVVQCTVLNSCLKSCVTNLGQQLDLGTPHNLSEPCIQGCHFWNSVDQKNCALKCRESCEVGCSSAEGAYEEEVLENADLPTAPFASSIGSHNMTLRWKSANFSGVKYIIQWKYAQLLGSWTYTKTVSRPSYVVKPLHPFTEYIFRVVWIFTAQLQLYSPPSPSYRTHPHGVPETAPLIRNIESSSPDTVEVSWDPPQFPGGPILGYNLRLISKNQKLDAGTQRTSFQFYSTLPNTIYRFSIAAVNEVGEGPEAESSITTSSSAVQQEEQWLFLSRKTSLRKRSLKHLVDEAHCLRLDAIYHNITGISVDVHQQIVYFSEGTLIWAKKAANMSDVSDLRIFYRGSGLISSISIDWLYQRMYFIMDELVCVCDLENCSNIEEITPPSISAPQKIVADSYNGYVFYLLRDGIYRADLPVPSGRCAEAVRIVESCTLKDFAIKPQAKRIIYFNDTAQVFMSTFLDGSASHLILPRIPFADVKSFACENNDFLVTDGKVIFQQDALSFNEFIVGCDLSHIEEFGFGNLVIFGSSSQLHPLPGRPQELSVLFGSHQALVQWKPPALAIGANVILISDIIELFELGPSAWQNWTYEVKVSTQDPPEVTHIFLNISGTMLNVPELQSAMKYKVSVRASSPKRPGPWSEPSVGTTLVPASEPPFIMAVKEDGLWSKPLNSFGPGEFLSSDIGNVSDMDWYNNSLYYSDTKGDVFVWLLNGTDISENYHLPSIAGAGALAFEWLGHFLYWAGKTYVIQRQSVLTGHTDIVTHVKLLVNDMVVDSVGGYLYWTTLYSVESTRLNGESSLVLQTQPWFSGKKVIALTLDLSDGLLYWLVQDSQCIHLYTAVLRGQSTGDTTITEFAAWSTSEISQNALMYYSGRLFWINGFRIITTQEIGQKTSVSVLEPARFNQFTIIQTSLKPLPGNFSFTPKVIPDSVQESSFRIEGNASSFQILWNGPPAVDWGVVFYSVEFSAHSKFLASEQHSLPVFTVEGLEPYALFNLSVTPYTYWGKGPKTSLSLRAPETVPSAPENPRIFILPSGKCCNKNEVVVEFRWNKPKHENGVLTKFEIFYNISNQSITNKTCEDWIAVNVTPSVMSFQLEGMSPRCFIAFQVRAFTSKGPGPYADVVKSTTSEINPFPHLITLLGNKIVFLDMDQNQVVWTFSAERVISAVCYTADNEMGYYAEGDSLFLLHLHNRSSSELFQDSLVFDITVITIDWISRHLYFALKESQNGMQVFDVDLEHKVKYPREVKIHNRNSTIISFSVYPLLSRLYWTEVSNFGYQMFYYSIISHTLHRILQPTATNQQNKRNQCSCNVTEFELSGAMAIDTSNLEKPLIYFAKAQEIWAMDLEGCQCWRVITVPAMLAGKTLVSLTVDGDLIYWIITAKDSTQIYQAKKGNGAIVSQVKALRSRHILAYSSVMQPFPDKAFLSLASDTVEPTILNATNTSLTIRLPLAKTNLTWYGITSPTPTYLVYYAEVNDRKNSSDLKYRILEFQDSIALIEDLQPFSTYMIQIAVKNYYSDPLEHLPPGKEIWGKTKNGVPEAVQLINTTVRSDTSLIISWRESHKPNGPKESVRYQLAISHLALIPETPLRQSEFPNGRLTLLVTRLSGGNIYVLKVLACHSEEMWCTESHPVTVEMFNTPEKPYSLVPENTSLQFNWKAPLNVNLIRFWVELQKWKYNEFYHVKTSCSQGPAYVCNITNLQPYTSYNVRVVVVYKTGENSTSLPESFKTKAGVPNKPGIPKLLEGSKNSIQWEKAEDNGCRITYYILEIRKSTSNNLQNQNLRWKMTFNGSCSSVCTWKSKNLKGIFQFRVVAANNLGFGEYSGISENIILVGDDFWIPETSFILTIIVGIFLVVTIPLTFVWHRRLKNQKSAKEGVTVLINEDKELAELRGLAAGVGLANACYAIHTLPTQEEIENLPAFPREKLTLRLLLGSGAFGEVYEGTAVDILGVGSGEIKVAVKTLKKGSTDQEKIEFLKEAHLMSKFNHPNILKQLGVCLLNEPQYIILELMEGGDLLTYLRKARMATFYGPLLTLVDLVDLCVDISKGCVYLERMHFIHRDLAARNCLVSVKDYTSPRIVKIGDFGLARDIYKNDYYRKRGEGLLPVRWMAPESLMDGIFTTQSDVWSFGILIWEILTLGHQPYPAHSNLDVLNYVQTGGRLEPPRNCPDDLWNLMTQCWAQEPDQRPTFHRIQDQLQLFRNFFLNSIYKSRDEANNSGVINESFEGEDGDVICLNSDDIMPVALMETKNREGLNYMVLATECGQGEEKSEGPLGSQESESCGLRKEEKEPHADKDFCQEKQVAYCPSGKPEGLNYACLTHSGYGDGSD
Summary of the method: as §3

[13] = Antiproliferative activity against human HCT116 cells after 72 hrs by SRB or MTT assay; assay type: functional, cell-based; details: HCT-116, 72 h
Summary of the method: as §4

[14] = biological target: Epidermal growth factor receptor (Homo sapiens) (UniProt P00533); experiment: Inhibition of recombinant EGFR (unknown origin) using poly (Glu, Tyr) 4:1 as substrate at 1000 nM incubated for 60 mins by ELISA relative to control
Summary of the method: as §3

[15] = biological target: T1, Hepatocyte growth factor receptor; experiment: Inhibition of c-Met in human EBC1 cells assessed as reduction in AKT phosphorylation at Serine 473 at 10 nM after 1 hr by Western blot analysis; assay type: cell-based
Summary of the method: as §2

[16] = Selectivity ratio of IC50 for human SPCA1 cells to IC50 for mouse BAF3 cells expressing TPR-MET; assay type: ADME, cell-based; details: SPCA1 cells versus BAF3 cells expressing TPR-MET
[17] = biological target: T1, Hepatocyte growth factor receptor; experiment: Inhibition of c-Met in human MKN45 cells assessed as reduction in ERK phosphorylation at Tyrosine 204 at 10 nM after 1 hr by Western blot analysis; assay type: cell-based; details: MKN-45
Summary of the method: as §2

[18] = biological target: Ephrin type-B receptor 2 (Homo sapiens) (UniProt P29323); experiment: Inhibition of recombinant EPHB2 (unknown origin) using poly (Glu, Tyr) 4:1 as substrate at 1000 nM incubated for 60 mins by ELISA relative to control
Summary of the method: as §3

[19] = Antitumor activity against human MKN45 cells xenografted in athymic nude mouse assessed as tumor growth inhibition at 12.5 mg/kg, po bid for 21 days measured twice a week during compound dosing relative to control; assay type: functional; details: MKN-45, po, 504 h, read-out: TGI
Summary of the method: (§5)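 Nude mice bearing s.c. tumours. Cells were first grown s.c. to 700–800 mm³, then 1.5 mm³ fragments were transplanted s.c. into the right flank. Mice were randomised at 100–200 mm³ (n=6 treated, n=12 vehicle) and dosed orally twice daily for 21 days. Caliper measurement twice weekly; TV = length×width²/2. TGI taken on the final day versus vehicle; Student's t test.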

[20] = Selectivity ratio of IC50 for human NCI-H3122 cells to IC50 for human MKN45 cells; assay type: ADME, cell-based; details: mkn-45
Summary of the method: as §1

[21] = Selectivity ratio of IC50 for human AGS cells to IC50 for mouse BAF3 cells expressing TPR-MET; assay type: ADME, cell-based
Summary of the method: as §1

[22] = Selectivity ratio of IC50 for human NCI-H358 cells to IC50 for mouse BAF3 cells expressing TPR-MET; assay type: ADME, cell-based
Summary of the method: as §1

[23] = Antiproliferative activity against human NCI-H3122 cells after 72 hrs by SRB or MTT assay; assay type: functional, cell-based; details: NCI-H3122, 72 h
Summary of the method: as §4

[24] = Antiproliferative activity against human SMMC7721 cells after 72 hrs by SRB or MTT assay; assay type: functional, cell-based; details: SMMC-7721, 72 h
Summary of the method: as §4

EBC-1 = experiment: Antitumor activity against human EBC1 cells xenografted in po dosed athymic nude mouse assessed as tumor growth inhibition administered bid for 21 days measured twice a week during compound dosing; assay type: functional, organism-based
Summary of the method: as §5

Fc1ccc(-c2cnc3nnc(C(F)(F)c4ccc5ncccc5c4)n3n2)cc1
inhibition [1]: 36%
Ratio IC50 [2]: > 10000
inhibition [3]: Dose-dependent effect
inhibition [4]: Active
Ratio IC50 [5]: 10000
Ratio IC50 [6]: 10000
Ratio IC50 [7]: 10000
inhibition [8]: 12.3%
Ratio IC50 [9]: 10000
Ratio IC50 [10]: 10000
IC50 [11]: > 10 µM
inhibition [12]: 10.6%
IC50 [13]: > 10 µM
inhibition [14]: 33.2%
inhibition [15]: Active
selectivity ratio [16]: > 10000
inhibition [17]: Active
inhibition [18]: 8.5%
inhibition in vivo at 12.5 mg/kg [19]: 80.1%
Ratio IC50 [20]: 10000
Ratio IC50 [21]: 10000
Ratio IC50 [22]: 10000
IC50 [23]: > 10 µM
IC50 [24]: > 10 µM
TGI (EBC-1): Dose-dependent effect

Source: ChEMBL document CHEMBL3797175, “Discovery of 6-(difluoro(6-(4-fluorophenyl)-[1,2,4]triazolo[4,3-b][1,2,4]triazin-3-yl)methyl)quinoline as a highly potent and selective c-Met inhibitor” (Eur J Med Chem, 2016)
